Changes are numbered by the printed parent chain.
Tests used:
[1] = test system: native GlyRs in cultured spinal neurons; test: Whole-cell patch-clamp of Gly-activated current; type: cell-based, rat; details: vs vehicle
How it was run: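 Spinal cords from postnatal day 0 rats, papain-dissociated (20 U/ml, 37°C, 40 min). Plated at 300,000 cells/ml on poly-d-lysine in MEM/10% FBS, cultured ≥10 d, washed 30 min in external solution. Whole-cell, −60 mV, 20–22°C.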

[2] = molecular target: T1, S296A mutant human α1 GlyR (Homo sapiens, UniProt P23415, S324A); test: cell-based; type: cell-based; details: for effect of S296A mutation on cannabinoid-induced potentiation of IGly: cannabinoid 1 μM, EC2 Gly (10 μM), vs wild-type α1
T1 sequence (P23415 29-457 S324A): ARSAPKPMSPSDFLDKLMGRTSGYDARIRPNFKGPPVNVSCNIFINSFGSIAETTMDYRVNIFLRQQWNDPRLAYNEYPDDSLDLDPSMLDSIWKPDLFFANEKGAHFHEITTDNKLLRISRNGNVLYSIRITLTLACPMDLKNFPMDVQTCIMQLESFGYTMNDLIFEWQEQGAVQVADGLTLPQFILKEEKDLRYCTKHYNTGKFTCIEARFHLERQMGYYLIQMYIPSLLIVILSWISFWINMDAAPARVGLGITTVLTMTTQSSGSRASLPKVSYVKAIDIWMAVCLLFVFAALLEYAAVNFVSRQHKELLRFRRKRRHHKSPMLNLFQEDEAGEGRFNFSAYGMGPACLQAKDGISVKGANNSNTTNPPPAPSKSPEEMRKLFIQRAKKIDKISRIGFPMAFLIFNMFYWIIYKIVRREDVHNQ

human α1 GlyR = molecular target: T2, human α1 GlyR (Homo sapiens, UniProt P23415); test: cell-based; type: cell-based; details: for efficacy in potentiating IGly relative to AEA: concentration-response, α1 subunit (Fig. 5B)
T2 sequence (P23415 29-457): T1 sequence (P23415 29-457 S324A) with A296S

rat α2 GlyR = molecular target: T3, rat α2 GlyR (Rattus norvegicus, UniProt P22771); test: Whole-cell patch-clamp of IGly in HEK-293 cells expressing α2 GlyRs; type: cell-based; details: read-out: EC50 for Gly (concentration-response curve); α2 subunit
T3 sequence (P22771 28-452): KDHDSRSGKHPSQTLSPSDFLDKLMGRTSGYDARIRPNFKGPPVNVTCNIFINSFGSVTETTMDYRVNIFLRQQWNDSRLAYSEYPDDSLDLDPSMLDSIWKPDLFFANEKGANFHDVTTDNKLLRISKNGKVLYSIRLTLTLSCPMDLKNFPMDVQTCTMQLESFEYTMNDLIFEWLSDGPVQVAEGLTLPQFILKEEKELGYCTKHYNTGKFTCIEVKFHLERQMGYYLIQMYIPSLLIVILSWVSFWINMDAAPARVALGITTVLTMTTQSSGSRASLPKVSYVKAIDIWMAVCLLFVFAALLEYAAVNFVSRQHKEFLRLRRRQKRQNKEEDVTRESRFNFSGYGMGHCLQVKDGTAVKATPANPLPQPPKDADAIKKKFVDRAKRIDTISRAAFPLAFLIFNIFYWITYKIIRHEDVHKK

rat α3 GlyR = molecular target: T4, rat α3 GlyR (Rattus norvegicus, UniProt P24524); test: Whole-cell patch-clamp of IGly in HEK-293 cells expressing α3 GlyRs; type: cell-based; details: read-out: EC50 for Gly (concentration-response curve); α3 subunit
T4 sequence (P24524 34-464): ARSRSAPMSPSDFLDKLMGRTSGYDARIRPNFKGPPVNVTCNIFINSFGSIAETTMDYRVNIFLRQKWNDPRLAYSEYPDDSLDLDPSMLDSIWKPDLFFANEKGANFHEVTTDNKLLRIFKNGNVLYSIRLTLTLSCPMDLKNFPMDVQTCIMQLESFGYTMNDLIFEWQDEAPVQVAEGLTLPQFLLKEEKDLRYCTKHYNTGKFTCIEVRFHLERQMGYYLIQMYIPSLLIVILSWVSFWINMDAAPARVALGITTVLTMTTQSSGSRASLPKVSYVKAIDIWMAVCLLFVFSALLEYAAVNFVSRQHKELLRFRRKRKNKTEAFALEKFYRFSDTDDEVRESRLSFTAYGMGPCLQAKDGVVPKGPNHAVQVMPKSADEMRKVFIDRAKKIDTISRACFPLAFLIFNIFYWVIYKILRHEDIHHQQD

[3] = HEK293, read-out: inhibition of IGly
[4] = 3 μM coapplied, apparently competitive, parallel rightward shift

In the case of SR144528, the “effect of antagonist on AEA-induced potentiation of IGly” value (from here on “effect of antagonist”) ([1]; antagonist 1 μM) is reported as “did not significantly alter”.

For `CCCCCCC(C)(C)c1cc(O)c2c(c1)OC(C)(C)[C@@H]1CC=C(CO)C[C@@H]21` [HU210], the “effect of S296A mutation on cannabinoid-induced potentiation of IGly” value (“effect of S296A mutation” for short) [2] was “significantly reduced”.

For `Oc1cc2c(cc1O)CN(C(=S)NCCc1ccc(Cl)cc1)CCC2` [capsazepine], the “effect of antagonist” value ([1]; antagonist 2 μM) was “did not significantly alter”.

`CCCCCC=CCC=CCC=CCC=CCCCC(=O)NCC` [Dehydroxyl-AEA, Dehydroxylanandamide] was tested, and the “efficacy in potentiating IGly relative to AEA” value (human α1 GlyR) was “reduced efficacy”.

`O=C1C[C@@H]2OCC=C3CN4CC[C@]56c7ccccc7N1[C@H]5[C@H]2[C@H]3C[C@H]46` [strychnine] was tested, and the inhibition at 0.1 µM (human α1 GlyR; [3]) was 78 ± 9% and the inhibition at 0.1 µM [2, 3] was 81 ± 13%.

In the case of `Cc1c(C(=O)NN2CCCCC2)nn(-c2ccc(Cl)cc2Cl)c1-c1ccc(I)cc1` [AM251], the “effect of antagonist” value ([1]; antagonist 1 μM) is reported as “did not significantly alter”.

For `CCCCCc1cc(O)c2c(c1)OC(C)(C)[C@@H]1CCC(C)=C[C@@H]21` [THC, Δ^9-tetrahydrocannabinol], the “effect of S296A mutation” value [2] was “significantly reduced”.

Desoxyanandamide [Desoxy-AEA] was tested, and the “effect on AEA-induced potentiation of IGly” value (human α1 GlyR; [4]) was “inhibited”, the “effect on THC-induced potentiation of IGly” value (human α1 GlyR; [4]) was “inhibited” and the “efficacy in potentiating IGly relative to AEA” value (human α1 GlyR) was “reduced efficacy”.

`NCC(=O)O` [Gly, glycine] was tested, and the EC50 (rat α2 GlyR) was 128 ± 10 µM, the EC50 (rat α3 GlyR) was 354 ± 29 µM and the “maximal current density (MCD)” value (human α1 GlyR) was 912 ± 153 pA/pF. The “maximal current density (MCD)” value [2] was 906 ± 147 pA/pF.

For `C=C(C)[C@@H]1CCC(C)=C[C@H]1c1c(O)cc(CCCCC)cc1O` [CBD, cannabidiol], the “effect of S296A mutation” value [2] was “significantly reduced”.

Source: PMC3334839 (The Journal of Neuroscience, 2012)
